From ChEMBL document CHEMBL5365542, “Difluoromethyl-1,3,4-oxadiazoles Are Selective, Mechanism-Based, and Essentially Irreversible Inhibitors of Histone Deacetylase 6” (J Med Chem, 2023)
Where a chain is given by its changes, count along the chain named. Calls of active or inactive are those of the source. The rule behind the calls is not given here.

Tests used:
[1] = tested on: T1, Histone deacetylase 6 (Danio rerio), F8W4B7 [H574A]; assay: Irreversible inhibition of Danio rerio HDAC6 H574A mutant catalytic domain 2 assessed as enzyme catalysed ring opening by measuring reduction in 2-(Benzylamino)pyrimidine-5-carbohydrazide formation at 100 uM incubated overnight by LC-MS analysis
T1 sequence (whole entry): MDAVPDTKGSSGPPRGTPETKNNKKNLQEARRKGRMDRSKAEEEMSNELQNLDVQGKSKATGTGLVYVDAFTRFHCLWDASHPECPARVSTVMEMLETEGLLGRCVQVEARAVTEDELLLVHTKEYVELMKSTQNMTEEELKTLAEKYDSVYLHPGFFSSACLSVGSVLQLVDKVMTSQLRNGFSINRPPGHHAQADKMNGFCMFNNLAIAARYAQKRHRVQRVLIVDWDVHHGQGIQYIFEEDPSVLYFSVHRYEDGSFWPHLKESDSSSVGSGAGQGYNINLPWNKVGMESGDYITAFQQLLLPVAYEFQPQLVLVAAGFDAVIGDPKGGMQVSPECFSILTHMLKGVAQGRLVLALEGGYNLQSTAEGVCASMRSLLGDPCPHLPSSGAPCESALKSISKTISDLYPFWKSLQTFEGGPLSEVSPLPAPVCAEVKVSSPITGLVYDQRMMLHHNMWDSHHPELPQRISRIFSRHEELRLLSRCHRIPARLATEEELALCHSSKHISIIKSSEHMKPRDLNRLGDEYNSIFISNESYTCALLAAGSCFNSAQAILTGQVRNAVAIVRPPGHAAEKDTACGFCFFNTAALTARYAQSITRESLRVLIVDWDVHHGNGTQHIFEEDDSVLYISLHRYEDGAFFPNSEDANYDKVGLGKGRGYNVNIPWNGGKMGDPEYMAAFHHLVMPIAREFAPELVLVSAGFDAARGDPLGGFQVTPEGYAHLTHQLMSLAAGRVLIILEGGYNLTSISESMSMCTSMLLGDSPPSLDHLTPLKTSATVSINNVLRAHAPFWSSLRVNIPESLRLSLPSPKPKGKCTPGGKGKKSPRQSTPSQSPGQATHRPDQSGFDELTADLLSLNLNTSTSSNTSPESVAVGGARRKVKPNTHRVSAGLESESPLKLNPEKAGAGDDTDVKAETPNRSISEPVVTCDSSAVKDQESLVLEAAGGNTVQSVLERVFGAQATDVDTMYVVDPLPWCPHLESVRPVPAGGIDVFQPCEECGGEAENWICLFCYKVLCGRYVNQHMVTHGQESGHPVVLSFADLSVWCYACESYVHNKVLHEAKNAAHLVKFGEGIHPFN
In short: (§1)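 Zebrafish HDAC6 CD2 mutants were made by site-directed mutagenesis and expressed in BL21(DE3). Enzyme at 50 μM was incubated overnight with 100 μM inhibitor in 50 mM HEPES pH 7.5, 100 mM KCl, 1 mM TCEP, 5% glycerol; an enzyme-free control was included. Protein was methanol-precipitated and filtered, and products were analysed by C18 UPLC-MS with a 2-min gradient.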

[2] = target: Histone deacetylase 3/Nuclear receptor corepressor 2 (HDAC3/NCoR2) (Homo sapiens) (UniProt O15379+Q9Y618); assay: Inhibition of C-terminal His-tagged human HDAC3 (1 to 428 residues)/N-terminal GST tagged human NcoR2 (395 to 489 residues) expressed in Sf9 insect cells using Z-Lys(Ac)-AMC as fluorogenic substrate at 10 uM preincubated for 60 mins followed by substrate addition and measured after 90 mins by microplate reader analysis relative to control; settings: time 150.0 min
In short: (§2)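 Human recombinant enzyme was preincubated with 3-fold inhibitor dilutions for 60 min at 25 °C in Tris-HCl pH 8.0 buffer with BSA. ZMAL (75 μM solution) was then added, and the mix was incubated 90 min at 37 °C (max 1% DMSO). Trypsin was added for 30 min at 37 °C, and fluorescence was read at ex 355/em 460. Tested at least twice in duplicate.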

[3] = tested on: T2, Histone deacetylase 6 (Danio rerio), F8W4B7 [H573A]; assay: Irreversible inhibition of Danio rerio HDAC6 H573A mutant catalytic domain 2 assessed as enzyme catalysed ring opening by measuring reduction in 2-(Benzylamino)-N'-(2,2-difluoroacetyl)pyrimidine-5-carbohydrazide formation at 100 uM incubated overnight by LC-MS analysis; in short: as §1
T2 sequence (whole entry): T1 sequence (whole entry) with H573A, A574H

[4] = target: Histone deacetylase 1 (Homo sapiens) (UniProt Q13547); assay: Inhibition of C-terminal 6His/FLAG tagged human recombinant HDAC1 (1 to 482 residues) […] expressed in Sf9 insect cells using Z-Lys(Ac)-AMC as fluorogenic substrate at 10 uM preincubated for 60 mins followed by substrate addition and measured after 90 mins by microplate reader analysis relative to control; settings: time 150.0 min; in short: as §2
Chain of Histone deacetylase 1 (Homo sapiens) (Q13547 whole entry, the tested form may be a part): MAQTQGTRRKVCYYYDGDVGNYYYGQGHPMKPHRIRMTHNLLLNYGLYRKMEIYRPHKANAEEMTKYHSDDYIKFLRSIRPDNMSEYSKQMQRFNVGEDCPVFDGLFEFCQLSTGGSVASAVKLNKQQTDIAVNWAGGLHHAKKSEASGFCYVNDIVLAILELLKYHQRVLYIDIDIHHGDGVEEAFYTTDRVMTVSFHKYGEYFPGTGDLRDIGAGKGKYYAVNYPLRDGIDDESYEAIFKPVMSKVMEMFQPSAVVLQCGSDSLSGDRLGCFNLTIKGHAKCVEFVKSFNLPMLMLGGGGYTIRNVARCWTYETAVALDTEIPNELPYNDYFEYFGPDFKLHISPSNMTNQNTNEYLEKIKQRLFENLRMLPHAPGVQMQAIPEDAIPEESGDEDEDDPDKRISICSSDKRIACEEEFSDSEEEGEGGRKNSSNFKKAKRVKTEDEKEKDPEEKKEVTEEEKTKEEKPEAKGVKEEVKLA

[5] = tested on: T2, Histone deacetylase 6 (Danio rerio), F8W4B7 [H573A]; assay: Irreversible inhibition of Danio rerio HDAC6 H573A mutant catalytic domain 2 assessed as enzyme catalysed ring opening by measuring reduction in 2-(benzylamino)-N'-(2,2,2-trifluoroacetyl)pyrimidine-5-carbohydrazide formation at 100 uM incubated overnight by LC-MS analysis; in short: as §1

SMILES | inhibition [1] | inhibition [2] | inhibition [3] | inhibition [4] | inhibition [5]
FC(F)(F)c1nnc(-c2cnc(NCc3ccccc3)nc2)o1 | Active | < 15% | Active | < 15% | Active
FC(F)c1nnc(-c2cnc(NCc3ccccc3)nc2)o1 | Active | < 15% | Active | < 15% | Active
